Assay results published in PubChem BioAssay.
Calls of active or inactive are those of the source.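 How the source made its calls: active means potentiation averaged over duplicate wells exceeding buffer-only control mean by more than 3 SD; inactive means the rest.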

Molecular target: Potassium voltage-gated channel subfamily KQT member 1 (Homo sapiens) (UniProt P51787)
Assay: enhancement of KCNQ1 channel thallium flux – FluxOR thallium flux, CHO cells, duplicates, confirmation (AID 493007);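 on outcome: cells depolarized by a potassium plus thallium sulfate stimulus after compound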
Conditions: KCNQ1 cell line, FluxOR thallium flux fluorescence, at 10 µM; stronger effect = higher value, % of reference activator effect, buffer zero
Method in brief: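 System: KCNQ1-expressing CHO cell line; technique: kinetic thallium influx fluorescence with FluxOR dye, 10 s baseline, 110 s post-stimulus; timing: dye 90 min then compound 20 min, both at room temperature; controls: buffer-only wells as 0% and R-L3 activator as 100%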

Potassium voltage-gated channel subfamily KQT member 1 (Homo sapiens), sequence (P51787 whole entry, looked up): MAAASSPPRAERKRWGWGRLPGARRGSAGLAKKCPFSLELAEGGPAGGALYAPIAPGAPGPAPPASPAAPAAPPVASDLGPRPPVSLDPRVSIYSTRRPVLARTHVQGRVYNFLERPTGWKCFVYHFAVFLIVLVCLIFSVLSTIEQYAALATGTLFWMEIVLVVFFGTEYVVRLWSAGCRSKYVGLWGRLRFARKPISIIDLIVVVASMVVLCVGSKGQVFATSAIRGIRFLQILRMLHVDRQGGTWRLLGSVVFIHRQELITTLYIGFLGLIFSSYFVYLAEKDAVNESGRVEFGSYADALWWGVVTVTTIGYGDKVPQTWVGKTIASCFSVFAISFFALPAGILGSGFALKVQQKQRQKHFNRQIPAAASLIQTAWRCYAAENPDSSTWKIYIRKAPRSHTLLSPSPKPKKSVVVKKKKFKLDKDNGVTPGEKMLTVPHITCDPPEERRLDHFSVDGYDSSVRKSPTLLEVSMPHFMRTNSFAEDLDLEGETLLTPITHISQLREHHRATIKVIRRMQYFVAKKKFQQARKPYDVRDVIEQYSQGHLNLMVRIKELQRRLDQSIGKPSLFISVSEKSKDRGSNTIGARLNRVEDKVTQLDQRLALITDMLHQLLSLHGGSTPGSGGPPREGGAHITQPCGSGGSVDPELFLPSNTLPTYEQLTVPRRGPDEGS

outcome, inactive:
Oc1c(N=NC(=S)Nc2ccccc2F)c2ccccc2n1Cc1cccc(Cl)c1
COC(=O)[C@H](C)NC(=O)Nc1cc(Cl)ccc1C
Cc1ccc(-n2c(-c3ccc(Cl)cc3)n[nH]c2=S)c(C)c1
CC(CNC(=O)COc1ccccc1)OC(=O)Nc1ccc(Cl)c(Cl)c1 (stereo not drawn)
O=C(Nc1cccc(-c2nnc(-c3ccco3)o2)c1)c1ccccc1
O=C(N1CCOCC1)N1CCC(n2nnc3ccccc32)CC1
CCOC(=O)c1sc(NC(=O)c2ccccc2C(=O)O)c(C(=O)OCC)c1C
CC(=O)c1ccc(NC(=S)NC(=O)c2c(Cl)c(C)nn2C)cc1
O=C(NNc1c2ccccc2nc2ccccc12)c1ccccc1Cl
COc1ccc(O)c(C(=O)c2cnn(-c3ccc(Cl)cc3)c2)c1
COC(=O)c1cc(-c2cc(OC)ccc2OC)nc2c1c(=O)n(C)c(=O)n2Cc1ccccc1
CCOC(=O)C1CCN(C(=O)COC(=O)c2cc(-c3cccs3)nn2-c2ccccc2)CC1
CC1CN(C(=O)C2CC(=O)N(c3ccc(Cl)cc3)C2)CC(C)O1 (stereo not drawn)
CCOC(=O)CS(=O)(=O)c1nc(-c2ccc(F)cc2)cc(C(F)(F)F)n1

potentiation, active:
Cc1ccc(C)c(NC(=S)NNC(=O)c2csc(C(C)C)c2)c1 55.5%
COc1ccc(/C=C(\NC(=O)c2cccs2)C(=O)N2CCOCC2)cc1OC 29.5%
CNCCC=C1c2ccccc2CCc2ccccc21 76%
CN(C(=S)NC(=O)c1ccc(F)cc1)C1CCCCC1 31.5%
